Bioassay records: PubChem BioAssay, Broad Institute
This is a sample that favours compounds with a hit; in the whole collection about 1.3% have one here.
RAD52 inh – blocks human RAD52 DNA annealing; inhibition, % at 18.7 µM; P43351; AID 651710; hit rate 0.46% among 360,000; recombinant RAD52 DNA annealing, FRET fluorescence;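 active = every replicate showing at least 50% inhibition; inconclusive = mean inhibition at least 50% but not in every replicate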
RAD54 branch – blocks human RAD54 Holliday junction branch migration. FAM/BHQ fluorescence. inhibition, % at 10.4 µM. hit rate 0.14% among 360,000. AID 602329;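 active = mean normalized replicate activity at least 40 and at least half of replicates scoring 40 or more; inconclusive = only one of the two criteria met; inactive = mean below 40 and under half of replicates reaching 40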;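 note: 0% = median of neutral control wells and 100% = median of positive control wells; inhibitors cause a drop in the FAM fluorescence signal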
Target sequence (Q92698 whole entry, looked up): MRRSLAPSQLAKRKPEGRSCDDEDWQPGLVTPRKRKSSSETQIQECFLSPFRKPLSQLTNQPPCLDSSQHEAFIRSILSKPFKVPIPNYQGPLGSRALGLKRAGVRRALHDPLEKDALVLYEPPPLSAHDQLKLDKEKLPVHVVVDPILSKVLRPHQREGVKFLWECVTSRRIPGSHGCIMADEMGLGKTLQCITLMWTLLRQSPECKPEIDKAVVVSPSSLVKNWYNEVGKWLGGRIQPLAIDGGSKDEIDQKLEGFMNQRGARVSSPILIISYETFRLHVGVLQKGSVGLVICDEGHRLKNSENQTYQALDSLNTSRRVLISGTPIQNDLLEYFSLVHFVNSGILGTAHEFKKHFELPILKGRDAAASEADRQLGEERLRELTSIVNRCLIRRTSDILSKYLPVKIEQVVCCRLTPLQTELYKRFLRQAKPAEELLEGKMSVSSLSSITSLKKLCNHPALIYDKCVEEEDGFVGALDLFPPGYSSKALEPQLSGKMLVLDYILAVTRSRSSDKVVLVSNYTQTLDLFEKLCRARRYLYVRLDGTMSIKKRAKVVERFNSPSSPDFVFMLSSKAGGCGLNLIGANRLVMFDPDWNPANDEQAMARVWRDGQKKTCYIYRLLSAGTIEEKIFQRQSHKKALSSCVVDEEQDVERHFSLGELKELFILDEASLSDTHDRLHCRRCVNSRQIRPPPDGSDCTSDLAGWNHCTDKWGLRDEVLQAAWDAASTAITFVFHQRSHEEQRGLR
PAX8 reporter – PAX8 transcriptional activity inhibition; hit rate 1.2% among 360,000; inhibition, % at 12.6 µM; RMG-I TPO-luciferase reporter, SteadyGlo, 24 h;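 active = mean replicate inhibition at least 60% with every replicate also reaching 60%; inconclusive = only one of the two criteria is met; inactive = mean below 60% and not all replicates reaching 60%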;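 note: luciferase light reporting Pax8 driven TPO promoter activity; plate controls were median of neutral control wells for no effect and mitoxantrone controls for full effect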
FN deposition inh – fibronectin deposition inhibition; hit rate 0.086% among 350,000; AH1F fibroblasts, Alexa488-fibronectin deposition fluorescence, overnight; AID 743247; inhibition, % at 12.6 µM;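 active = mean inhibition across replicates of 30% or more, regardless of how many single replicates reach that level; inconclusive = mean under 30% yet at least half of replicates reach 30%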;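 note: positive control wells lacked labelled fibronectin entirely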
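Assay system: AH1F fibroblasts / Quantity: 10000 cells per well / Medium: DMEM plus 2% serum, read in PBS / Reagent: labelled fibronectin 24 nM / Dosing: single dose, pinned / Times: 1 h cell attachment, overnight exposure to compound and label / Signal: fluorescence, ex 485 nm, em 525 nm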
Numbers without * were called inactive; ? = inconclusive; . = no result given; ! = not active in a repeat.

SMILES	RAD52 inh	RAD54 branch	PAX8 reporter	FN deposition inh
COc1cccc(-c2c(-c3cc(OC)cc(OC)c3)n(C)c3ccc(-c4cnc(OC)nc4)cc23)c1	.	2	42	7
N#C[C@H]1[C@@H](c2ccccc2-c2cccc(F)c2)[C@@H](CO)N1C(=O)C1CCCC1	-18	.	.	-9
O=C(Nc1ccc(N2CCN(C(=O)c3cccs3)CC2)cc1)c1ccc([N+](=O)[O-])o1	8	2	98*	.
Cc1nn(Cc2cccc(Oc3ccccc3)c2)c(C)c1NC(=O)NC12CC3CC(CC(C3)C1)C2	.	.	-6	-2
CN(C)S(=O)(=O)c1cc(NC(=O)CSc2ncc(C(F)(F)F)cc2Cl)ccc1Cl	.	.	18	4
CCOc1ncccc1C(=O)N1CCN(c2cc(Cl)ccc2C)CC1	-14	.	41	-9
O=C(Nc1ccc(F)cc1)N1CCCCN2[C@@H](CO)[C@H](c3ccc(C#Cc4ccccc4)cc3)[C@@H]2C1	-33	12	70*	-6
O=C(C[C@@H]1C[C@@H]2c3cc(NC(=O)Nc4ccccc4F)ccc3O[C@@H]2[C@H](CO)O1)NCc1ccc(Oc2ccccc2)cc1	-18	11	82*	-13
CCOC(=O)C1C(c2ccccc2)NC(=S)NC1(C)O (centres undefined)	-6	.	-24	.
O=C(Nc1ccncc1)Nc1cccc(Cl)c1	-7	-2	-18	7
O=C(Nc1cccc(-n2cnnn2)c1)C1CCCN(C(=O)Cc2cccc(Cl)c2)C1 (centres undefined)	-12	11	0	-3
CCC(C)Oc1cc(-c2ccnc(Nc3cccc(Cl)c3)n2)ccn1 (centres undefined)	-9	3	-84	12
COc1ccccc1CNS(=O)(=O)c1ccc2[nH]cc(C(=O)O)c(=O)c2c1	.	-10	.	.
C[C@H](CO)N1C[C@H](C)[C@@H](CN(C)C(=O)CN(C)C)Oc2cc(C#CCC3CCCC3)ccc2S1(=O)=O	47	-1	28	0
O=C(C[n+]1cc(-c2ccccc2)n2c1CCC2)c1cccs1	-4	3	23	4
CCNC(=O)Nc1ccc2c(c1)C(=O)N(C)[C@@H]1CC[C@H](CC(=O)NCC3CCCCC3)O[C@@H]1CO2	2	-3	3	-1
Cc1ccc(-c2cc(-c3ccco3)c3c(N)c(C(=O)NN)oc3n2)cc1	-28	.	21	1
CC(C)c1ccc2c(c1)C(N1CCNCC1)Cc1ccc(F)cc1S2 (centres undefined)	2	.	31	10
Cc1ccc(N2CN(Cc3cccnc3)CNC2=S)c(C)c1	.	.	3	15
Cc1cccc(/C=C(\c2nc3ccccc3[nH]2)S(=O)(=O)c2ccccc2)c1	-12	.	106*	16
Cn1c(SCCN2CCCC2)nnc1C1CCN(S(=O)(=O)c2ccc(F)cc2)CC1	-6	-1	-1	1
Cc1ccc(S(=O)(=O)Nc2ccc3c(c2)C(=O)N([C@H](C)CO)C[C@@H](C)[C@@H](CN(C)CC2CC2)O3)cc1	2	0	-4	-1
CCCCc1c(-c2ccccc2OC)ncn1CCc1ccccc1OC	2	.	27	12
CC(=O)Nc1cccc(-c2ccnc3c2CC(C)(C(=O)Nc2cccc(NS(C)(=O)=O)c2)O3)c1 (centres undefined)	-13	-4	14	-5
CC(C)(C)NC(=O)C(c1ccc(-c2ccccc2)cc1)n1c(=O)c(-c2ccccc2)nc2ccccc21 (centres undefined)	2	.	1	-12
SMILES	RAD52 inh	RAD54 branch	PAX8 reporter	FN deposition inh
COc1ccc(OCc2nc(N)nc(Nc3ccccc3OC)n2)cc1	.	4	18	2
C[C@H](CO)N1C[C@H](C)[C@@H](CN(C)Cc2ccc(C(F)(F)F)cc2)OCCCC[C@H](C)Oc2ccc(NC(=O)Cc3ccccc3)cc2C1=O	.	-1	80*	.
COc1ccc(NC(=O)N(C)C[C@H]2Oc3ccc(NC(=O)Nc4ccc(C(F)(F)F)cc4)cc3C(=O)N([C@H](C)CO)C[C@@H]2C)cc1	5	1	10	-2
Cc1cc(NCCCCCCCNc2cc(C)nc3cc([N+](=O)[O-])ccc23)c2ccc([N+](=O)[O-])cc2n1	77*	.	33	-2
C[C@@H]1CN([C@@H](C)CO)S(=O)(=O)c2ccc(C#Cc3ccccc3F)cc2O[C@H]1CN(C)C(=O)Cc1ccccc1	1	-6	92*	.
O=C(NCCc1ccc(F)cc1)Nc1ccc([N+](=O)[O-])cc1	0	3	-30	.
CCS(=O)(=O)c1ncc(Cl)c(C(=O)Nc2ccc(S(=O)(=O)N3CCCC(C)C3)cc2)n1 (centres undefined)	-82	-4	102*	-14
C[C@@H]1CN([C@@H](C)CO)C(=O)c2ccccc2-c2ccccc2CO[C@@H]1CN(C)Cc1ccccc1C(F)(F)F	4	.	45	-25
CC(C)C(=O)Nc1ccc2c(c1)C(=O)N(C)[C@@H]1CC[C@@H](CC(=O)NCc3cccc(F)c3)O[C@H]1CO2	.	-4	14	11
Nc1ccc2c(c1)CC(=O)c1ccccc1S2	-5	2	93*	-2
OCCCNc1cc(-c2ccnc(Nc3cccc(Cl)c3)n2)ccn1	-8	-1	98*	8
C[C@@H]1CN([C@@H](C)CO)C(=O)c2cc(NC(=O)Nc3ccc(C(F)(F)F)cc3)ccc2O[C@@H](C)CCCCO[C@@H]1CN(C)S(=O)(=O)c1cccs1	-16	-3	-11	.
NCCCNCCCCNCCCN	111*	4	.	.
C[C@H](CO)N1C[C@H](C)[C@@H](CN(C)Cc2ccc(C(=O)Nc3ccccc3N)cc2)Oc2ccc(NC(=O)Cc3cn(C)c4ccccc34)cc2CC1=O	61*	4	.	.
N#Cc1ccccc1OCC(=O)OCC(=O)N1CCCC1	-11	-9	-1	6
CC(=O)Nc1ccc(S(=O)(=O)N(Cc2cccnc2)Cc2cc3ccccc3[nH]c2=O)cc1	-13	2	71*	6
CC1CN(C(=O)c2cc3c(=O)n4ccccc4nc3n2C)CC(C)O1 (centres undefined)	-20	-3	6	36*
N#Cc1ccsc1NC(=O)CCS(=O)(=O)c1ccccc1	-12	10	64*	9
COc1cccc(CN2CC3(CN(C)C3)c3c([nH]c4cc(OC)ccc34)[C@H]2CO)c1	46	.	-9	.
C[C@H]1CCCCO[C@@H](CN(C)C(=O)c2ccccc2)[C@@H](C)CN([C@@H](C)CO)C(=O)c2cc(NC(=O)Nc3ccc(C(F)(F)F)cc3)ccc2O1	-24	-2	89*	.
CS(=O)(=O)c1ccc(-c2cc(NC=O)c3ncc(-c4ccc(F)cc4)n3c2)cc1	-24	-14	68*	-1
Nc1ccc2c(c1)C(=O)N(CCCCCC(=O)O)C2	.	-9	.	.
COc1cc(N(C)C)ccc1C=c1c2ccccc2n2c1cc(-c1ccccc1)[n+]2C	45	.	88*	5
C=C1C(=O)O[C@H]2C[C@H]1[C@@H](OC(C)=O)C/C(C)=C/CC/C(C)=C\CC[C@]2(C)O	2	-6	111*	15
